Screening data deposited in PubChem by Sanford-Burnham Center for Chemical Genomics.
G6PDH counter – L. mesenteroides G6PDH inhibitors, counter-screen for G6PDH-coupled screening assays, biochemical, Leuconostoc mesenteroides enzyme. glucose-6-phosphate dehydrogenase [Leuconostoc mesenteroides]. Purified L. mesenteroides G6PDH, diaphorase/resazurin coupled fluorescence, 45 min. inhibition, % at 5 µM. 200,000 tested, 0.12% active; in the data active means inhibition above about 50%
Diaph act CS – compounds boosting diaphorase resazurin reduction – biochemical, uHTS, resorufin fluorescence, counter-screen for diaphorase-coupled primary assays, primary screen. activation factor at 20 µM. AID 1229, 2008. Diaphorase/resazurin coupled assay, 16 min; stronger effect = higher value; 1 = vehicle wells, 0 = NADH-free wells. 190,000 tested, 0.005% active;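 active means diaphorase activity raised at least twofold by the compound at 20 µM; inactive means activation factor below 2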
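Assay system: bacterial diaphorase enzyme (C. kluyveri) / Input: enzyme 0.07 U/mL final / Medium: 50 mM HEPES pH 7.4 with 4.542 mM MgCl2, 0.005% Tween 20 / Doses: single compound dose of 20 µM, 1% DMSO final / Incubation: 16 min enzyme reaction, ambient temperature / Signal: fluorescence, excitation 544 nm and emission 590 nm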
Diaphorase inh – diaphorase inhibitors and chemical oxidizers, primary screen, counter-screen for diaphorase-coupled primary assays, biochemical, uHTS, resorufin fluorescence | diaphorase resazurin-to-resorufin fluorescence, NADH, 16 min; bacterial (C. kluyveri) enzyme, not human | inhibition, % at 20 µM | 190,000 tested, 0.69% active | AID 1217, 2008;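 active means primary screen inhibition at 20 µM above a set limit, cut at about 50% in these data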;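 further: plate controls were DMSO with full reaction for no effect and wells lacking NADH for full effect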
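Assay system – diaphorase enzyme from Clostridium kluyveri · Amount – diaphorase 0.14 U/mL (working solution) · Times – reaction incubation of 16 min at room temperature · Controls – No-NADH positive control and DMSO neutral control · Signal – resorufin fluorescence 544/590 nm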
PfG6PD inh – PfG6PD enzyme inhibitors, primary screen, biochemical, fluorescence intensity, uHTS; PfGluPho enzyme, NADPH resazurin-diaphorase fluorescence; 350,000 tested, 0.78% active; glucose-6-phosphate dehydrogenase-6-phosphogluconolactonase (Plasmodium falciparum 3D7); AID 504690, 2011; inhibition, % at 20 µM;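 active means inhibition reaching at least a set limit at 20 µM in the primary screen, cut at about 59% in these data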;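 further: 0% = DMSO wells with substrate and 100% = DMSO wells lacking glucose-6-phosphate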
HKDC1 inh – HKDC1 hexokinase inhibitors, primary screen, biochemical, fluorescence, uHTS; AID 493160, 2011; Q2TB90; 340,000 tested, 0.16% active; inhibition, % at 20 µM; recombinant HKDC1, G6PDH/diaphorase resazurin coupled fluorescence;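 active means inhibition above about 35% when tested at 20 µM, limit read from the data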;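 further: plate controls were DMSO wells with enzyme for no effect and DMSO wells lacking enzyme for full effect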
Target sequence (Q2TB90 whole entry, looked up): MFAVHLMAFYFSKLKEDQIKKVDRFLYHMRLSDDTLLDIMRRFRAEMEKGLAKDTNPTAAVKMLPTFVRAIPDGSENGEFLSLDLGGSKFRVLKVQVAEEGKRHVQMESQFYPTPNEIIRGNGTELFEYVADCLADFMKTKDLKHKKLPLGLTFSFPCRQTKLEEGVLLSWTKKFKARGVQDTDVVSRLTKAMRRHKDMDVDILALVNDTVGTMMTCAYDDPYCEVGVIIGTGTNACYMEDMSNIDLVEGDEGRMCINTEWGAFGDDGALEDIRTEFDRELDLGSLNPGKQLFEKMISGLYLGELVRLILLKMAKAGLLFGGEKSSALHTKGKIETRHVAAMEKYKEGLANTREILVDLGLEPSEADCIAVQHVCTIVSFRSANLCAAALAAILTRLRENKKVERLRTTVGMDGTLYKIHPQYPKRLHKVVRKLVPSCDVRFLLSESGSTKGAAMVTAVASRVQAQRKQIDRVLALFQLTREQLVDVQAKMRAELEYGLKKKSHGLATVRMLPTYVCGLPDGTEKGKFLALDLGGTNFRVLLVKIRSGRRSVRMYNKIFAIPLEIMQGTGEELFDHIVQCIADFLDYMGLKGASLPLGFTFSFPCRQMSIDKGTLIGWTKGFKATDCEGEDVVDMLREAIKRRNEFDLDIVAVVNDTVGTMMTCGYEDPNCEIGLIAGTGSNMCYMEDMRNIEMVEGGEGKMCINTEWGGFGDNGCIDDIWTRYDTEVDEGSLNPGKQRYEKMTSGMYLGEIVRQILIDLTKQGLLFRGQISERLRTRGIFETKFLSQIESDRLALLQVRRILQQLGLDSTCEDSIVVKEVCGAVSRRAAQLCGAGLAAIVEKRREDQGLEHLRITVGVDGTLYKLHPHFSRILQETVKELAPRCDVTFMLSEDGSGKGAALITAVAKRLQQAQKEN
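Test system: Recombinant HKDC1 (HK5) hexokinase enzyme, produced in-house | Input: HKDC1 at 5 µg/mL | Buffer or medium: Tris pH 8.0 buffer with MgCl2, Tween-20, BSA, BME | Schedule: 90 min reaction incubation at room temperature, dark | Technique: Resazurin-to-resorufin fluorescence via G6PDH and diaphorase coupling, 525/613 nm | Controls: DMSO wells with and without enzyme mix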
HKDC1 act conf – HKDC1 hexokinase activators, confirmation, biochemical, single concentration; shares compounds with HKDC1 inh; recombinant HKDC1, G6PDH/diaphorase resazurin fluorescence; stronger effect = lower value; inhibition, % at 20 µM; 740 tested, 14% active; AID 504708, 2011;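 active means inhibition at or below a set negative limit, negative inhibition meaning the enzyme was activated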
PfGluPho conf – PfG6PD inhibitors, hit retest, confirmation, biochemical, fluorescence intensity, single concentration | shares compounds with PfG6PD inh | recombinant PfGluPho, NADPH-diaphorase-resazurin fluorescence | inhibition, % at 20 µM | 2,400 tested, 34% active | AID 504753, 2011;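 active means inhibition of at least 50% at 20 µM in any single replicate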;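 further: 0% = DMSO with substrate and 100% = DMSO lacking glucose-6-phosphate substrate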
Diaph ctr 10uM – diaphorase inhibitors and chemical oxidizers, confirmation, counter-screen for P. falciparum G6PD inhibitor project, biochemical, fluorescence intensity, 10 µM NADPH | shares compounds with PfG6PD inh | diaphorase-coupled resazurin reduction, NADPH 10 uM | inhibition, % at 20 µM | 820 tested, 39% active | AID 504862, 2011;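 active means average inhibition reaching 50% or more with the compound at 20 µM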;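 further: resorufin red fluorescence formed as diaphorase reduces resazurin using NADPH; 0% = DMSO with enzyme and 100% = DMSO without enzyme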
Diaph ctr 30uM – diaphorase inhibitors and chemical oxidizers, confirmation, counter-screen for P. falciparum G6PD inhibitor project, biochemical, fluorescence intensity, 30 µM NADPH | shares compounds with PfG6PD inh | Diaphorase/resazurin coupled assay, resorufin fluorescence | inhibition, % at 20 µM | 820 tested, 29% active;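 active means inhibition averaging 50% or more, tested at 20 µM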;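 further: 0% = DMSO with enzyme and 100% = DMSO wells lacking diaphorase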
Numbers without * were called inactive; · = no result given; ! = not active in a repeat. This is a sample that favours compounds with a hit; in the whole collection about 1.2% have one here.

SMILES | G6PDH counter | Diaph act CS | Diaphorase inh | PfG6PD inh | HKDC1 inh | HKDC1 act conf | PfGluPho conf | Diaph ctr 10uM | Diaph ctr 30uM
CC(=O)N(C1=C(Cl)C(=O)c2ccccc2C1=O)C1CCCCC1 | · | · | · | 116* | 58* | 78 | 113* | 98* | 95*
Cc1ccc(S(=O)(=O)/N=C2\C=C(Nc3cccc(C(=O)O)c3)C(=O)c3ccccc32)cc1 | · | · | · | 67* | 45* | 80 | 69* | 89* | 86*
Cc1ccc(S(=O)(=O)Nc2c(O)ccc3ccccc23)cc1 | · | · | · | 81* | 38* | 35 | 47 | · | ·
O=Nc1c(O)ccc2cc(S(=O)(=O)O)ccc12 | · | · | · | 102* | 34 | 15 | 90* | 76* | 73*
O=C(CSc1ncccn1)N/N=C/c1cccc(OC2CSC2)c1 | 8 | 1 | -2 | 14 | -7 | · | · | · | ·
Cc1cc(Cl)ccc1OCC(=O)NNC(=O)CCOc1ccccc1 | · | · | · | 3 | -5 | · | · | · | ·
NS(=O)(=O)c1ccc(N/N=C/c2ccc(O)c(O)c2O)c([N+](=O)[O-])c1 | · | · | · | 87* | 36* | -11 | 70* | 5 | -3
Cc1cc(NC(=O)CSc2nnc3ccc(-c4ccccc4)nn23)no1 | · | · | · | -7 | · | · | · | · | ·
COc1ccc(/C=C2\SC(c3ccc(C)cc3)=NC2=O)cc1OC | -66 | 0.8 | 21 | 56 | 8 | · | · | · | ·
Cc1cc2c(N)cccc2nn1 | 52* | 0.6 | 44 | 100* | 35* | 4 | 4 | · | ·
CCOC(=O)N1CCC(Nc2ncnc3c2cnn3-c2ccccc2)CC1 | 16 | 0.9 | 14 | 4 | -3 | · | · | · | ·
CCN(CC)CCNC(=O)CN1C(=O)CSc2ccc(S(=O)(=O)N3CCOCC3)cc21 | · | · | · | 2 | · | · | · | · | ·
S=C(Nc1cc(Cl)ccc1Cl)Nn1cnnc1 | · | · | · | 54 | -7 | · | · | · | ·
CCCCCC(=O)N1C[C@H](O)[C@@H](n2cc(-c3ccc(F)cc3)nn2)C[C@@H]1c1ccc(OC)cc1 | · | · | · | 15 | · | · | · | · | ·
O=C1C=C(N2CCOCC2)c2ccccc2C1=O | · | · | · | 71* | 77* | 79 | 54* | 73* | 83*
NC(=O)C1CCN(C2=C(Cl)C(=O)c3ccccc3C2=O)CC1 | 60* | 0.9 | 5 | 74* | 47* | 73 | 43 | · | ·
CN1CCN(C2=C(Cl)C(=O)c3ccccc3C2=O)CC1 | · | · | · | 107* | 44* | 33 | 75* | 74* | 77*
CC1=NOC(=O)/C1=C\c1ccc(-c2cc(Cl)ccc2Cl)o1 | 4 | 1 | 2 | 80* | 57* | 10 | 11 | · | ·
C[C@H](CO)N1C[C@H](C)[C@@H](CN(C)Cc2ccc3c(c2)OCO3)Oc2cc(Br)ccc2S1(=O)=O | · | · | · | 9 | · | · | · | · | ·
CCc1ccc(S(=O)(=O)Nc2cc(SCC(=O)O)c(O)c3ccccc23)cc1 | 48 | 0.8 | 25 | 89* | 54* | 26 | 81* | 34 | 21
CCCCCCCCCC(=O)NNC(=O)c1c(O)c2ccccc2n(CC)c1=O | 11 | 1.1 | -9 | -59 | -41 | -21 | · | · | ·
Cc1ccsc1CN(C)CC(=O)N(C)CC(=O)Nc1c(Cl)cccc1Cl | · | · | · | -7 | · | · | · | · | ·
Cc1ccc(S(=O)(=O)/N=C2/C=C(Sc3ncn[nH]3)C(=O)c3ccccc32)cc1 | 40 | 0.6 | 36 | 120* | 69* | 63 | 103* | 89* | 93*
O=S(=O)(c1cc(Cl)cc(Cl)c1O)N1CCC2(CC1)OCCO2 | · | · | · | -24 | 34 | -12 | · | · | ·
CCOC(=O)c1c2ccccc2[n+]([O-])n1CCO | · | · | · | -7 | -4 | · | · | · | ·
SMILES | G6PDH counter | Diaph act CS | Diaphorase inh | PfG6PD inh | HKDC1 inh | HKDC1 act conf | PfGluPho conf | Diaph ctr 10uM | Diaph ctr 30uM
CN(C)C(=O)/C(C#N)=C\c1cc(Br)c(Sc2ccc(Cl)cc2)o1 | 0 | 0.9 | 13 | 107* | 35* | 14 | -8 | · | ·
CC1(C)CC(Cc2cccc(C(F)(F)F)c2)N(C(=O)OC(C)(C)C)C1 (configuration not stated) | · | · | · | -12 | · | · | · | · | ·
Cc1ccc(C)c(S(=O)(=O)N2CCN(C(=O)CN3C(=O)NC(C)(C)C3=O)CC2)c1 | · | · | · | -4 | -8 | · | · | · | ·
N#Cc1cccc(C(Br)S(=O)(=O)c2ccccc2)c1 (configuration not stated) | · | · | · | 0 | · | · | · | · | ·
COc1ccc(CN2CCN(Cc3ccccc3F)CC2)cc1OC | · | · | · | -1 | 3 | · | · | · | ·
CCOC(=O)C1CCN(C(=O)Nc2ccc3nc(-c4ccco4)c(-c4ccco4)nc3c2)CC1 | 1 | 0.5 | 52* | 71* | 43* | 0 | 3 | · | ·
COc1ccc(CCn2c(NCc3ccco3)nc3c2c(=O)[nH]c(=O)n3C)cc1 | 14 | 1.1 | -15 | 20 | 0 | · | · | · | ·
O=[N+]([O-])c1ccc(C=Nc2ccc(Cl)c([N+](=O)[O-])c2)s1 | 29 | 1 | 4 | · | · | · | · | · | ·
CCOc1ccc2c(ccc(/C=C/c3cc(C)c4cccnc4c3O)[n+]2C)c1 | · | · | · | 92* | 46* | 8 | 40 | · | ·
C=CC(=O)N1C/C(=C/c2ccc(Cl)cc2)C(=O)/C(=C\c2ccc(Cl)cc2)C1 | · | · | · | 76* | 45* | 10 | 26 | · | ·
C[c-]1[c-](C)[c-](C)[c-](C)[c-]1C.[Fe].c1cc2nccc(N3CCCC3)[c-]2c1 (configuration not stated) | · | · | · | 85* | 49*! | -2 | 66*! | 15 | 11
